Results published in ChEMBL document CHEMBL3580610, “Design, Synthesis, and Evaluation of Thyronamine Analogues as Novel Potent Mouse Trace Amine Associated Receptor 1 (mTAAR1) Agonists” (J Med Chem, 2015).
Activity calls are given as the source filed them. The rule behind the calls is not given here.

Experiments:
[1] = biological target: Trace amine-associated receptor 1 (Mus musculus, UniProt Q923Y8); assay: Agonist activity at mouse TAAR1 expressed in HEK293 cells coexpressing cAMP BRET biosensor assessed as induction of CAMP production after 20 mins by bioluminescence resonance energy transfer assay; format: functional, cell-based
Outline: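 HEK-293 cells transiently transfected with mTAAR1 (or empty vector as control) plus EPAC cAMP BRET biosensor. Read started immediately after agonist addition, continuing ~20 min. IBMX 200 μM final present throughout. Initial screen at 10 μM; actives then run as dose-response. Emission read in 465−505 and 515−555 nm windows, acceptor/donor ratio taken. EC50 from nonlinear one-site fit; 4−6 independent experiments, mean ± SEM.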

[2] = biological target: Trace amine-associated receptor 1 (Mus musculus) (UniProt Q923Y8); assay: Agonist activity at mouse TAAR1 expressed in HEK293 cells coexpressing cAMP BRET biosensor assessed as induction of CAMP production after 20 mins by bioluminescence resonance energy transfer assay relative to control; format: functional, cell-based
Outline: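 Transient co-transfection of HEK-293 cells with mTAAR1 and the EPAC cAMP BRET biosensor; empty vector as control. Assayed with IBMX at 200 μM final. Screened at 10 μM, then dose-response on actives. Read-out is the acceptor/donor ratio from the 465−505 and 515−555 nm windows; time courses read for about 20 min after agonist addition. EC50 from nonlinear regression (one site specific binding); 4−6 independent experiments, mean ± SEM.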

Heart [3] = assay: Reduction in cardiac out put in male Wistar rat heart assessed as aortic and coronary flow at 20 to 40 uM after 30 mins by Cardiac perfusion technique; format: functional, tissue-based
Outline: (§1)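 Male Wistar rats (275−300 g) were anesthetized with ether/air and given 1000 U heparin iv (femoral vein). The heart was excised and perfused as a working heart (atrial 20 cm, aortic 100 cm cannulae). After 5 min equilibration, it was perfused 60 min with buffer containing DMSO vehicle or escalating doses in DMSO. Cardiac output = aortic + coronary flow. 30-min values are expressed as % of baseline. IC50 from sigmoidal nonlinear regression; 3−7 hearts per group, mean ± SE.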

Heart [4] = assay: Reduction in cardiac out put in male Wistar rat heart assessed as aortic and coronary flow at 40 uM within 10 mins by Cardiac perfusion technique relative to control; format: functional
Heart [5] = assay: Reduction in cardiac out put in male Wistar rat heart assessed as aortic and coronary flow measured as rate of duration of experiment at 40 uM by Cardiac perfusion technique; format: functional
Heart [6] = assay: Reduction in cardiac out put in male Wistar rat heart assessed as aortic and coronary flow after 30 mins by Cardiac perfusion technique; format: functional, tissue-based; conditions: 0.5 h; outline: as §1
Mus musculus [7] = assay: Induction of plasma glucose level in fasted CD1 mouse at 4 ug/kg, ip after 15 mins glucorefractometry relative to T1AM; format: functional, organism-based
Outline: (§2)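 Male CD-1 mice were fasted 4 h (8 to 12 h) and given a single ip dose (1.32, 4 or 11 μg·kg−1) or saline; n = 10 per group. Tail-vein blood glucose was read by glucorefractometer 15 min after injection. One-way ANOVA with Student−Newman−Keuls post hoc test, P < 0.05; mean ± SEM.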

Mus musculus [8] = assay: Induction of plasma glucose level in fasted CD1 mouse at 1.32 ug/kg, ip after 15 mins glucorefractometry relative to T0AM; format: functional, organism-based; outline: as §2

Chain of Trace amine-associated receptor 1 (Mus musculus) (Q923Y8 whole entry): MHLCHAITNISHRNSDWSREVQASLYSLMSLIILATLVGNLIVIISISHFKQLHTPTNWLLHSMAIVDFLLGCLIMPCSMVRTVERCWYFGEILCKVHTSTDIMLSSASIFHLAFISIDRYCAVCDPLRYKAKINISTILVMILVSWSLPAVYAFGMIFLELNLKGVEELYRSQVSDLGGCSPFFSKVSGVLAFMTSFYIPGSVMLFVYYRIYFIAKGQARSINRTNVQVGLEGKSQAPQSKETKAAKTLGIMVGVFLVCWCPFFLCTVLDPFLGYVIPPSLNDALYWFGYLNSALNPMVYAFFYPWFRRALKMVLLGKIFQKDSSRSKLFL
Chain of Trace amine-associated receptor 1 (Q923Y8 whole entry): as above

`NCCc1ccccc1` [PHENETHYLAMINE] gave an EC50 [1] of 138 nM.

Molecule `NCCc1ccc(Cc2ccc(N)cc2)cc1` has an EC50 [1] of 800 nM and an Emax [2] of 100%.

`Cc1cc(OCCN)ccc1Cc1ccc(N)cc1` was tested, and the EC50 [1] was 240 nM, the Emax [2] was 75% and the inhibition (Heart [3]) was “Active”. For the same molecule, the inhibition at 40 µM (Heart [4]) was 60%, the Time (Heart [5]) was 1 h and the IC50 (Heart [6]) was 30 µM. For the same molecule, the Activity (Mus musculus [7]) was “Active”.

Molecule `NCCOc1ccc(Cc2ccc(O)cc2)cc1` has an EC50 [1] of 2200 nM and an Emax [2] of 80%.

Work on `NCCc1ccc(Oc2ccc(O)cc2)c(I)c1` yielded an EC50 [1] of 189 nM and an IC50 (Heart [6]) of 27 µM.

In the case of `Nc1ccc(Cc2ccc(OCC(=O)O)cc2)cc1`, the IC50 (Heart [6]) is reported as 30 µM and the Activity (Mus musculus [8]) is reported as “inactive”.

For `NCCOc1ccc(Cc2ccc(N)cc2)cc1`, the EC50 [1] was 1700 nM, the Emax [2] was 40% and the IC50 (Heart [6]) was 34 µM. The Activity (Mus musculus [8]) was “inactive”.

`Cc1cc(OCC(=O)O)ccc1Cc1ccc(N)cc1` was tested, and the IC50 (Heart [6]) was 30 µM and the Activity (Mus musculus [8]) was “Active”.
